Measurements taken from article PMC4110683 (Chemistry and physics of lipids, 2013).
Converted amounts (≈) assume the structure as drawn. Read-outs that look alike come from different tables or passages of the source.

Experiments:
[1] = test system: L. donovani promastigotes; details: read-out: IC50 L. donovani promastigotes; ref Carballeira et al., 2012; cited from earlier work
[2] = test system: caspase-3; test: Caspase-3 activation in SH-SY5Y cells; assay type: cell-based, human; details: 40 μM, 48h, in words
[3] = test system: LdTopIB; details: read-out: LdTopIB EC50; relaxation activity; ref Carballeira et al., 2012; cited from earlier work
[4] = target: PfFabG (Plasmodium falciparum, UniProt Q8I2S7); test: biochemical
[5] = test system: mouse leukaemic monocyte macrophage cell line (RAW 264.7); test: Cytotoxicity to RAW 264.7 cells; assay type: cell-based; details: RAW264.7, read-out: IC50 RAW 264.7
[6] = target: T1, hTopIB (Homo sapiens, UniProt P11387); details: read-out: hTopIB EC50; relaxation activity; ref Carballeira et al., 2012; cited from earlier work
T1 sequence (P11387 1-765): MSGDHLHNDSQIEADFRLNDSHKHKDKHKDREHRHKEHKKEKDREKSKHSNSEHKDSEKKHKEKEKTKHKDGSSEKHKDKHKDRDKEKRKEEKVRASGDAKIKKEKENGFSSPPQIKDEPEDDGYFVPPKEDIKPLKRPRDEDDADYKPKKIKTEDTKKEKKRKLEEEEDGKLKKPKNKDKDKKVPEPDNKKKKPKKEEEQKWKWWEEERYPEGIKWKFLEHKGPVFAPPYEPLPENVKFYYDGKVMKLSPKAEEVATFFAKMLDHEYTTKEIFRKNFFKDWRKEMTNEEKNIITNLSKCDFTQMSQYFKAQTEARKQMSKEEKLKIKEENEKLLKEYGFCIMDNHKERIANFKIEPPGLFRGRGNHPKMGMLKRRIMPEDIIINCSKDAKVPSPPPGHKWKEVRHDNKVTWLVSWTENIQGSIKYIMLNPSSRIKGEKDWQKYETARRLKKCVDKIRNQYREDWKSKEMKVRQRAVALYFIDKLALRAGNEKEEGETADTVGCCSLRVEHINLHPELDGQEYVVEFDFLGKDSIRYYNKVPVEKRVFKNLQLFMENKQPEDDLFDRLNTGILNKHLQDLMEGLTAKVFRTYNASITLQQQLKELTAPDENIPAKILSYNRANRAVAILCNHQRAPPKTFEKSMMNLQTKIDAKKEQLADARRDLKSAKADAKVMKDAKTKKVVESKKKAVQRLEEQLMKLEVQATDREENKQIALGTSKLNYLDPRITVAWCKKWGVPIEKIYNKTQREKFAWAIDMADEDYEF

[7] = test system: housefly; details: in words, ref de Renobales et al., 1986; cited from earlier work
[8] = test system: human SH-SY5Y neuroblastoma cells; test: LDH release in SH-SY5Y cells; assay type: cell-based; details: 40 μM, 48h, in words
[9] = test system: P. falciparum K1; test: Toxicity to P. falciparum K1 strain; assay type: cell-based, Plasmodium falciparum
[10] = target: T2, PfFabI (Plasmodium falciparum, UniProt Q9BH77); test: Inhibition of PfFabI; assay type: biochemical
T2 sequence (Q9BH77 22-432): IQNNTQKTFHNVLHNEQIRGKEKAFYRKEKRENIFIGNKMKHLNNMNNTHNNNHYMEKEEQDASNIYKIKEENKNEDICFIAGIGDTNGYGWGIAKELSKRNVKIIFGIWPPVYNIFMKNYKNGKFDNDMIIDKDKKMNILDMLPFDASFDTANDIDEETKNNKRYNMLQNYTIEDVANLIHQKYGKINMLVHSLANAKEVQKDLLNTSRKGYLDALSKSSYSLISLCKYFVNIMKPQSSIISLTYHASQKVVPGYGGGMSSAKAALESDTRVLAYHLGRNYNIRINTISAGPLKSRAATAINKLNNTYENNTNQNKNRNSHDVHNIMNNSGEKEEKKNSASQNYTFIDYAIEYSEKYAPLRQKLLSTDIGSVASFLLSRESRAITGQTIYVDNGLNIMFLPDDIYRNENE

[11] = test system: human colon adenocarcinoma grade II cell line (HT29); test: Cytotoxicity to HT29 cells; assay type: cell-based; details: HT-29, read-out: IC50 HT29
[12] = test system: human SH-SY5Y neuroblastoma cell line; test: Cytotoxicity to SH-SY5Y neuroblastoma cells; assay type: cell-based; details: 120 h, read-out: IC50 SH-SY5Y neuroblastoma cell line
In short: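 Human SH-SY5Y neuroblastoma cells were first differentiated with 15 μM all-trans retinoic acid for 5 d. Test compound was then added to the culture medium, and activity was read by sulforhodamine B (SRB) assay.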

[13] = test system: M. smegmatis mc^2 155; details: ref Morbidoni et al., 2006; cited from earlier work
[14] = test system: Mycobacterium tuberculosis H37Rv; details: ref Morbidoni et al., 2006; cited from earlier work
[15] = test system: InhA, the enoyl-ACP reductase; details: in words; ref Morbidoni et al., 2006; cited from earlier work
[16] = target: T3, PfFabZ (Plasmodium falciparum, UniProt Q965D7); test: Inhibition of PfFabZ; assay type: biochemical
T3 sequence (Q965D7 19-230): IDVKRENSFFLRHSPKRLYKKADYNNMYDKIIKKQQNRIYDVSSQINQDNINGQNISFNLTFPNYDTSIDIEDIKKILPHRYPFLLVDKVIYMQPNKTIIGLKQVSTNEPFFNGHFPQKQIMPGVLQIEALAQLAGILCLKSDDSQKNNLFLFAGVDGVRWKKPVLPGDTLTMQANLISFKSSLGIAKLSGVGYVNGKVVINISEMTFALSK

[17] = test system: BALB/c murine macrophages; details: read-out: Murine macrophages BALB/c IC50; ref Carballeira et al., 2012; cited from earlier work

CCCCCCCCCCCCCCCC#CC(=O)O [2-ODA, 2-octadecynoic acid]
IC50 [1]: 11 µM
Caspase-3 activation [2]: did not produce any significant caspase-3 activation
EC50 [3]: 5.3 ± 0.7 µM
IC50 [4]: 2.9 µM
IC50 [5]: 45.5 ± 3.4 µM
EC50 [6]: 34.8 ± 2.3 µM
In vivo incorporation of [1-14C]acetate into fatty acids and hydrocarbons [7]: inhibited
LDH release [8]: significant LDH release
IC50 ([9]; Plasmodium falciparum, K1, read-out: IC50 P. falciparum K1, Carballeira and Tasdemir, unpublished data): 20 µM
IC50 ([9]; read-out: IC50 P. falciparum K1, Carballeira and Tasdemir, unpublished data): 21.7 µM
IC50 [10]: 1.1 µM
IC50 [11]: 101.1 ± 0.9 µM
IC50 [12]: 26 ± 2 µM
MIC against M. smegmatis mc^2 155 [13]: 4 µM (≈ 1.12 µg/mL)
MIC against Mycobacterium tuberculosis H37Rv [14]: 20 to 25 µM
Inhibition of InhA [15]: able to inhibit
IC50 [16]: 1 µM
IC50 [17]: > 100 µM
